Six compounds from ChEMBL document CHEMBL1124366, “Synthesis and biological properties of N63-carboxamides of teicoplanin antibiotics. Structure-activity relationships” (J Med Chem, 1989) can be followed below.

Series [1] has as its system Ac2-L-Lys-D-Ala-D-Ala peptide. Put plainly: Association constant with Ac2-L-Lys-D-Ala-D-Ala. A digest of the protocol: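 UV difference spectroscopy at 24 ± 2 °C in 4-cm unthermostated cells. Antibiotic was at 30 μM in 10% MeOH in sodium phosphate buffer, pH 9, and titrated with Ac2-L-Lys-D-Ala-D-Ala. ΔA was monitored at 294 nm. Ka was taken from the slope of a Scatchard plot.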

Series [2] relates to Bacteria. Put plainly: Minimum inhibitory concentration of compound against Gram negative bacteria. It is filed as functional.
Series [3] has as its system Streptococcus pyogenes. Put plainly: Subcutaneously administration into mice infected with Streptococcus pyogenes C 203. It is filed as functional. To be noted: sc. A digest of the protocol: (§1)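 Mice (five per treatment group, five groups) infected intraperitoneally with about 10⁵ cells of Strep. pyogenes C 203, about 100× the LD50. ED50 (mg/kg) was calculated from the percentage of mice surviving at each dose on day 7.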

The test system of series [4] is Staphylococcus epidermidis. Put plainly: In vitro minimum inhibitory concentration against Staphylococcus epidermis ATCC 12228. It counts as functional.
For series [5], the system named is Staphylococcus aureus. Put plainly: In vitro minimum inhibitory concentration against Staphylococcus aureus Tour. It counts as functional.
Series [6] has as its system Streptococcus pneumoniae. Put plainly: In vitro minimum inhibitory concentration against Streptococcus pneumoniae UC41. It is filed as functional.
The test system of series [7] is Streptococcus pyogenes. Kind of series: In vitro minimum inhibitory concentration against Streptococcus pyogenes C 203. It counts as functional.
Series [8] deals with Enterococcus faecalis. Put plainly: In vitro minimum inhibitory concentration against Streptococcus faecalis ATCC 7080. It counts as functional.
Series [9] has as its system Streptococcus pyogenes. Kind of series: In vivo effective dose given perorally to mice infected with Streptococcus pyogenes C 203. It counts as functional. The following applies: po. The gist of the method: as §1
The subject of series [10] is Staphylococcus haemolyticus. Kind of series: In vitro minimum inhibitory concentration against Staphylococcus hemolyticus 602 cell line. It is filed as functional. The following applies: strain 602.
Series [11] deals with Staphylococcus aureus. Kind of series: In vitro minimum inhibitory concentration of compound against Staphylococcus aureus Tour. It is filed as organism-based.
Series [12] has as its system Staphylococcus sp. Kind of series: Minimum inhibitory concentration of compound against 16 different strains of staphylococcus species. It counts as functional. A digest of the protocol: (§2)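 Agar dilution on Iso-Sensitest agar against clinical coagulase-negative staphylococcal isolates, including methicillin-resistant strains. Final inoculum about 10⁴ cfu/mL.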
Series [13] has as its system Staphylococcus epidermidis. Put plainly: Minimum inhibitory concentration of compound against 12 strains of Staphylococcus epidermidis. It is filed as functional. The gist of the method:
as §2

Series [14] concerns Staphylococcus epidermidis. Kind of series: 50 percent Minimum inhibitory concentration of compound against 12 strains of Staphylococcus epidermidis. It counts as functional. A digest of the protocol:
as §2

The subject of series [15] is Staphylococcus epidermidis. Kind of series: 90 percent Minimum inhibitory concentration of compound against 12 strains of Staphylococcus epidermidis. It counts as functional. The gist of the method:
as §2

Series [16] concerns Staphylococcus sp. Put plainly: 50 percent Minimum inhibitory concentration of compound against 16 different strains of staphylococcus species. It counts as functional. A digest of the protocol: as §2
Series [17] deals with Staphylococcus sp. Put plainly: 90 percent Minimum inhibitory concentration of compound against 16 different strains of staphylococcus species. It counts as functional. The gist of the method:
as §2

For series [18], the system named is Staphylococcus haemolyticus. Kind of series: Minimum inhibitory concentration of compound against 8 strains of Staphylococcus hemolyticus. It is filed as functional. The gist of the method:
as §2

Series [19] deals with Staphylococcus haemolyticus. Put plainly: 50 percent Minimum inhibitory concentration of compound against 8 strains of Staphylococcus hemolyticus. It is filed as functional. A digest of the protocol: as §2
Series [20] concerns Staphylococcus haemolyticus. Kind of series: 90 percent Minimum inhibitory concentration of compound against 8 strains of Staphylococcus hemolyticus. It counts as functional. The gist of the method:
as §2

Molecules are shown by their SMILES. Values after ≈ are worked out from the molar mass of the structure shown.

On to `CC(=O)N[C@@H]1[C@H](O[C@@H]2c3ccc(c(Cl)c3)Oc3cc4cc(c3O)Oc3ccc(cc3Cl)C[C@H]3NC(=O)[C@H](N)c5ccc(O)c(c5)Oc5cc(O)cc(c5)[C@H](NC3=O)C(=O)N[C@H]4C(=O)N[C@H]3C(=O)N[C@@H]2C(=O)N[C@H](C(=O)N2CCN(C)CC2)c2cc(O)cc(O[C@H]4O[C@H](CO)[C@@H](O)[C@@H](O)[C@@H]4O)c2-c2cc3ccc2O)O[C@@H](CO)[C@@H](O)[C@@H]1O`, for which the Ka in series [1] worked out at 100000 M⁻¹. Also, the MIC in series [2] is above 128 µg/mL; in series [4], 0.12 µg/mL (≈ 0.0729 µM); in series [5], 0.25 µg/mL (≈ 0.152 µM); in series [6], 1 µg/mL (≈ 0.607 µM); in series [7] it was 0.5 µg/mL (≈ 0.304 µM); in series [8], 2 µg/mL (≈ 1.21 µM). Further, it took a dose of 0.95 mg/kg to reach the 50% effect level in [3] (ED50).
For `CC(=O)N[C@@H]1[C@H](O[C@@H]2c3ccc(c(Cl)c3)Oc3cc4cc(c3O[C@@H]3O[C@@H](CO)[C@@H](O)[C@H](O)[C@@H]3NC(=O)CCCCCCC(C)C)Oc3ccc(cc3Cl)C[C@H]3NC(=O)[C@H](N)c5ccc(O)c(c5)Oc5cc(O)cc(c5)[C@H](NC3=O)C(=O)N[C@H]4C(=O)N[C@H]3C(=O)N[C@@H]2C(=O)N[C@H](C(=O)NC2CCN(Cc4ccccc4)CC2)c2cc(O)cc(O[C@H]4O[C@H](CO)[C@@H](O)[C@@H](O)[C@@H]4O)c2-c2cc3ccc2O)O[C@@H](CO)[C@@H](O)[C@@H]1O`, the ED50 in series [9] was above 300 mg/kg; in series [3], 0.08 mg/kg. In addition, the MIC in series [4] amounted to 0.12 µg/mL (≈ 0.0585 µM); in series [10] it was 4 µg/mL (≈ 1.95 µM); in series [11] it was 0.12 µg/mL (≈ 0.0585 µM); in series [6] it was 0.06 µg/mL (≈ 0.0292 µM); in series [7] it was 0.06 µg/mL (≈ 0.0292 µM); in series [8], 0.12 µg/mL (≈ 0.0585 µM).
For `CC(=O)N[C@@H]1[C@H](O[C@@H]2c3ccc(c(Cl)c3)Oc3cc4cc(c3O)Oc3ccc(cc3Cl)C[C@H]3NC(=O)[C@H](N)c5ccc(O)c(c5)Oc5cc(O)cc(c5)[C@H](NC3=O)C(=O)N[C@H]4C(=O)N[C@H]3C(=O)N[C@@H]2C(=O)N[C@H](C(=O)O)c2cc(O)cc(O[C@H]4O[C@H](CO)[C@@H](O)[C@@H](O)[C@@H]4O)c2-c2cc3ccc2O)O[C@@H](CO)[C@@H](O)[C@@H]1O`, the MIC is above 128 µg/mL in [2]; 0.25 µg/mL (≈ 0.16 µM) in [4]; 0.25 µg/mL (≈ 0.16 µM) in [5]; 0.5 µg/mL (≈ 0.32 µM) in series [6]; 0.12 µg/mL (≈ 0.0767 µM) in series [7]; 0.5 µg/mL (≈ 0.32 µM) in series [8]. Moreover, the ED50 in series [3] amounted to 2.64 mg/kg.
Consider `CC(=O)N[C@@H]1[C@H](O[C@@H]2c3ccc(c(Cl)c3)Oc3cc4cc(c3O)Oc3ccc(cc3Cl)C[C@H]3NC(=O)[C@H](N)c5ccc(O)c(c5)Oc5cc(O)cc(c5)[C@H](NC3=O)C(=O)N[C@H]4C(=O)N[C@H]3C(=O)N[C@@H]2C(=O)N[C@H](C(=O)N2CCSCC2)c2cc(O)cc(O[C@H]4O[C@H](CO)[C@@H](O)[C@@H](O)[C@@H]4O)c2-c2cc3ccc2O)O[C@@H](CO)[C@@H](O)[C@@H]1O`, for which the Ka in series [1] is 120000 M⁻¹. The MIC in series [2] is above 128 µg/mL; in series [4], 0.12 µg/mL (≈ 0.0728 µM); in series [5], 0.5 µg/mL (≈ 0.303 µM); in series [6], 0.5 µg/mL (≈ 0.303 µM); in series [7], 0.5 µg/mL (≈ 0.303 µM); in [8] it was 2 µg/mL (≈ 1.21 µM). The compound also came in with an ED50 in [3] of 1.6 mg/kg.
Regarding `CCCCC/C=C/CCC(=O)N[C@@H]1[C@H](Oc2c3cc4cc2Oc2ccc(cc2Cl)[C@@H](O[C@@H]2O[C@@H](CO)[C@@H](O)[C@H](O)[C@@H]2NC(C)=O)[C@@H]2NC(=O)[C@H](NC(=O)[C@@H]4NC(=O)[C@H]4NC(=O)[C@@H](Cc5ccc(c(Cl)c5)O3)NC(=O)[C@H](N)c3ccc(O)c(c3)Oc3cc(O)cc4c3)c3ccc(O)c(c3)-c3c(O[C@H]4O[C@H](CO)[C@@H](O)[C@@H](O)[C@@H]4O)cc(O)cc3[C@@H](C(=O)O)NC2=O)O[C@@H](CO)[C@@H](O)[C@@H]1O`, the figures for the ED50 in series [9] and in series [3] were 170 mg/kg and 0.12 mg/kg, respectively. The MIC is 0.25 µg/mL (≈ 0.133 µM) in series [12]; 0.25 µg/mL (≈ 0.133 µM) in series [4]; 0.25 µg/mL (≈ 0.133 µM) in series [13]; 4 µg/mL (≈ 2.13 µM) in series [10]; 0.12 µg/mL (≈ 0.0639 µM) in series [5]; 0.06 µg/mL (≈ 0.032 µM) in series [6]. The values for the MIC in [18], in [7] and in [8] were 2 µg/mL (≈ 1.07 µM), 0.06 µg/mL (≈ 0.032 µM) and 0.12 µg/mL (≈ 0.0639 µM), respectively. In addition, the values for the MIC50 in [14], in [16] and in [19] were 0.5 µg/mL (≈ 0.266 µM), 1 µg/mL (≈ 0.533 µM) and 16 µg/mL (≈ 8.52 µM), respectively. The MIC90 in series [15] was 2 µg/mL (≈ 1.07 µM); in [17], 4 µg/mL (≈ 2.13 µM); in series [20], 32 µg/mL (≈ 17 µM).
Turning to `CC(=O)N[C@@H]1[C@H](O[C@@H]2c3ccc(c(Cl)c3)Oc3cc4cc(c3O[C@@H]3O[C@@H](CO)[C@@H](O)[C@H](O)[C@@H]3NC(=O)CCCCCCC(C)C)Oc3ccc(cc3Cl)C[C@H]3NC(=O)[C@H](N)c5ccc(O)c(c5)Oc5cc(O)cc(c5)[C@H](NC3=O)C(=O)N[C@H]4C(=O)N[C@H]3C(=O)N[C@@H]2C(=O)N[C@H](C(=O)NCCCN(C)C)c2cc(O)cc(O[C@H]4O[C@H](CO)[C@@H](O)[C@@H](O)[C@@H]4O)c2-c2cc3ccc2O)O[C@@H](CO)[C@@H](O)[C@@H]1O`, the median effective dose (ED50) in series [9] was 70.7 mg/kg; in series [3], 0.05 mg/kg. In addition, the MIC in [12] stood at 0.25 µg/mL (≈ 0.127 µM); in series [4] it was 0.06 µg/mL (≈ 0.0306 µM); in series [13], 0.125 µg/mL (≈ 0.0637 µM); in [10], 0.12 µg/mL (≈ 0.0611 µM); in series [5], 0.12 µg/mL (≈ 0.0611 µM); in series [6], 0.06 µg/mL (≈ 0.0306 µM). Besides, the MIC in series [18] was determined as 1 µg/mL (≈ 0.509 µM); in series [7] it was 0.06 µg/mL (≈ 0.0306 µM); in series [8] it was 0.12 µg/mL (≈ 0.0611 µM). Also, the MIC50 in [14] turned out to be 0.25 µg/mL (≈ 0.127 µM); in series [16], 0.5 µg/mL (≈ 0.255 µM); in series [19], 1 µg/mL (≈ 0.509 µM). Besides, the MIC90 in [15] came to 1 µg/mL (≈ 0.509 µM); in series [17] it was 1 µg/mL (≈ 0.509 µM); in series [20], 2 µg/mL (≈ 1.02 µM).

As a reminder, the ED50 is the midpoint of the dose-response relation. A high value points to weaker potency. For orientation: MIC50 means an inhibitory concentration at the 50% level, which refers to growth in some studies and to a panel of isolates in others. By MIC90 is commonly meant the lowest concentration that inhibits either 90% of growth or 90% of the strains tested, depending on the study. A high value points to lower susceptibility.
